According to ChEMBL document CHEMBL1255409, “In vitro activity of ceftaroline against 623 diverse strains of anaerobic bacteria” (2010):
≈ marks a conversion by molar mass, not a printed value.

Tests used:
Prevotella denticola = experiment: Antimicrobial activity against Prevotella denticola under anaerobic conditions after 44 hrs by CLSI-M11-47 protocol based agar dilution method; type: functional
In short: (§1)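 Clinical isolates were stored at −70°C in 20% skim milk and identified phenotypically or by partial 16S rRNA sequencing. Each strain was subcultured twice from frozen stock. Cell paste from 48-h cultures was suspended in brucella broth to a 0.5 McFarland standard. About 10^5 CFU per spot were applied by Steers replicator to agar dilution plates prepared on the day of testing. Plates were incubated 44 h at 37°C in an anaerobic chamber. MIC was taken as the lowest concentration giving complete inhibition or marked reduction of growth versus the drug-free control.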

Lacticaseibacillus casei = experiment: Antimicrobial activity against Lactobacillus casei under anaerobic conditions after 44 hrs by CLSI-M11-47 protocol based agar dilution method; type: functional; in short: as §1
Actinomyces turicensis = experiment: Antimicrobial activity against Actinomyces turicensis under anaerobic conditions after 44 hrs by CLSI-M11-47 protocol based agar dilution method; type: functional; conditions: Schaalia turicensis
In short: (§2)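 Reference agar dilution per CLSI M11-A7 with plates made on test day. Clinical isolates were stored at −70°C in 20% skim milk, subcultured twice, and 48-h cell paste was suspended in brucella broth to 0.5 McFarland. About 10^5 CFU/spot was applied with a Steers replicator. Plates were incubated 44 h at 37°C anaerobically. MIC was the lowest concentration giving complete inhibition or marked growth reduction versus the drug-free control.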

Prevotella tannerae = experiment: Antimicrobial activity against Prevotella tannerae under anaerobic conditions after 44 hrs by CLSI-M11-47 protocol based agar dilution method; type: functional; conditions: Alloprevotella tannerae; in short: as §1
Eubacterium limosum = experiment: Antimicrobial activity against Eubacterium limosum under anaerobic conditions after 44 hrs by CLSI-M11-47 protocol based agar dilution method; type: functional; in short: as §2
Gemella morbillorum = experiment: Antimicrobial activity against Gemella morbillorum under anaerobic conditions after 44 hrs by CLSI-M11-47 protocol based agar dilution method; type: functional; in short: as §1
Parvimonas micra = experiment: Antimicrobial activity against Parvimonas micra under anaerobic conditions after 44 hrs by CLSI-M11-47 protocol based agar dilution method; type: functional; in short: as §1
[1] = test system: Peptostreptococcus anaerobius; experiment: Antimicrobial activity against Peptostreptococcus anaerobius under anaerobic conditions after 44 hrs by CLSI-M11-47 protocol based agar dilution method; type: functional; in short: as §1
[2] = test system: Porphyromonas asaccharolytica; experiment: Antimicrobial activity against Porphyromonas asaccharolyticus under anaerobic conditions after 44 hrs by CLSI-M11-47 protocol based agar dilution method; type: functional; in short: as §1
Prevotella corporis = experiment: Antimicrobial activity against Prevotella corporis under anaerobic conditions after 44 hrs by CLSI-M11-47 protocol based agar dilution method; type: functional; in short: as §1
Bacteroides fragilis [3] = experiment: Antimicrobial activity against Bacteroides fragilis spp. under anaerobic conditions after 44 hrs by CLSI-M11-47 protocol based agar dilution method; type: functional; in short: as §2
[4] = test system: Enterocloster clostridioformis; experiment: Antimicrobial activity against Clostridium clostridioforme under anaerobic conditions after 44 hrs by CLSI-M11-47 protocol based agar dilution method; type: functional; in short: as §2
[5] = test system: Bacteroides thetaiotaomicron; experiment: Antimicrobial activity against Bacteroides thetaiotaomicron under anaerobic conditions after 44 hrs by CLSI-M11-47 protocol based agar dilution method; type: functional; in short: as §2
Slackia exigua = experiment: Antimicrobial activity against Slackia exigua under anaerobic conditions after 44 hrs by CLSI-M11-47 protocol based agar dilution method; type: functional; in short: as §1
[6] = test system: Fusobacterium necrophorum; experiment: Antimicrobial activity against Fusobacterium necrophorum under anaerobic conditions after 44 hrs by CLSI-M11-47 protocol based agar dilution method; type: functional; in short: as §2
Bacteroides fragilis [7] = experiment: Antimicrobial activity against Bacteroides fragilis under anaerobic conditions after 44 hrs by CLSI-M11-47 protocol based agar dilution method; type: functional; in short: as §2
[8] = test system: Parabacteroides distasonis; experiment: Antimicrobial activity against Bacteroides distasonis under anaerobic conditions after 44 hrs by CLSI-M11-47 protocol based agar dilution method; type: functional; in short: as §2
Hoylesella loescheii = experiment: Antimicrobial activity against Prevotella loescheii under anaerobic conditions after 44 hrs by CLSI-M11-47 protocol based agar dilution method; type: functional; in short: as §1
Cutibacterium acnes = experiment: Antimicrobial activity against Propionibacterium acnes under anaerobic conditions after 44 hrs by CLSI-M11-47 protocol based agar dilution method; type: functional; in short: as §1
Actinomyces israelii = experiment: Antimicrobial activity against Actinomyces israelii under anaerobic conditions after 44 hrs by CLSI-M11-47 protocol based agar dilution method; type: functional; in short: as §2
Anaerococcus vaginalis = experiment: Antimicrobial activity against Anaerococcus vaginalis under anaerobic conditions after 44 hrs by CLSI-M11-47 protocol based agar dilution method; type: functional; in short: as §2
[9] = test system: Actinomyces neuii subsp. anitratus; experiment: Antimicrobial activity against Actinomyces neuii subsp. anitratus under anaerobic conditions after 44 hrs by CLSI-M11-47 protocol based agar dilution method; type: functional, Winkia neuii subsp. anitrata; conditions: Winkia neuii; in short: as §2
Veillonella = experiment: Antimicrobial activity against Veillonella spp. under anaerobic conditions after 44 hrs by CLSI-M11-47 protocol based agar dilution method; type: functional; in short: as §1
Porphyromonas somerae = experiment: Antimicrobial activity against Porphyromonas somerae under anaerobic conditions after 44 hrs by CLSI-M11-47 protocol based agar dilution method; type: functional; in short: as §1
Anaerococcus octavius = experiment: Antimicrobial activity against Anaerococcus octavius under anaerobic conditions after 44 hrs by CLSI-M11-47 protocol based agar dilution method; type: functional; in short: as §2
Mogibacterium timidum = experiment: Antimicrobial activity against Mogibacterium timidum under anaerobic conditions after 44 hrs by CLSI-M11-47 protocol based agar dilution method; type: functional; in short: as §1
[Clostridium] innocuum = Antimicrobial activity against Clostridium […] under anaerobic conditions after 44 hrs by CLSI-M11-47 protocol based agar dilution method; type: functional; in short: as §2
Propionibacterium avidum = experiment: Antimicrobial activity against Propionibacterium avidum under anaerobic conditions after 44 hrs by CLSI-M11-47 protocol based agar dilution method; type: functional; conditions: Cutibacterium avidum; in short: as §1
Gemella sanguinis = experiment: Antimicrobial activity against Gemella sanguinis under anaerobic conditions after 44 hrs by CLSI-M11-47 protocol based agar dilution method; type: functional; in short: as §1
Bacteroides uniformis = experiment: Antimicrobial activity against Bacteroides uniformis under anaerobic conditions after 44 hrs by CLSI-M11-47 protocol based agar dilution method; type: functional; in short: as §2
Clostridium subterminale = experiment: Antimicrobial activity against Clostridium subterminale under anaerobic conditions after 44 hrs by CLSI-M11-47 protocol based agar dilution method; type: functional; in short: as §2
Clostridium hathewayi = experiment: Antimicrobial activity against Clostridium hathewayi under anaerobic conditions after 44 hrs by CLSI-M11-47 protocol based agar dilution method; type: functional; conditions: Hungatella hathewayi; in short: as §2

Structure (SMILES): CCO/N=C(\C(=O)N[C@@H]1C(=O)N2C(C(=O)[O-])=C(Sc3nc(-c4cc[n+](C)cc4)cs3)CS[C@H]12)c1nsc(NP(=O)(O)O)n1 [CEFTAROLINE FOSAMIL]
- MIC50 (Prevotella denticola): 2 µg/mL (≈ 2.92 µM)
- MIC90 (Prevotella denticola): 32 µg/mL (≈ 46.7 µM)
- MIC50 (Lacticaseibacillus casei): 0.5 µg/mL (≈ 0.73 µM)
- MIC90 (Lacticaseibacillus casei): 1 µg/mL (≈ 1.46 µM)
- MIC50 (Actinomyces turicensis): 0.015 µg/mL (≈ 0.0219 µM)
- MIC90 (Actinomyces turicensis): 0.25 µg/mL (≈ 0.365 µM)
- MIC50 (Prevotella tannerae): 2 µg/mL (≈ 2.92 µM)
- MIC90 (Prevotella tannerae): 32 µg/mL (≈ 46.7 µM)
- MIC50 (Eubacterium limosum): 0.125 µg/mL (≈ 0.183 µM)
- MIC90 (Eubacterium limosum): 0.25 µg/mL (≈ 0.365 µM)
- MIC50 (Gemella morbillorum): 0.06 µg/mL (≈ 0.0876 µM)
- MIC90 (Gemella morbillorum): 1 µg/mL (≈ 1.46 µM)
- MIC50 (Parvimonas micra): 0.06 µg/mL (≈ 0.0876 µM)
- MIC90 (Parvimonas micra): 0.25 µg/mL (≈ 0.365 µM)
- MIC50 [1]: 0.5 µg/mL (≈ 0.73 µM)
- MIC90 [1]: 4 µg/mL (≈ 5.84 µM)
- MIC50 [2]: 0.015 µg/mL (≈ 0.0219 µM)
- MIC90 [2]: 0.03 µg/mL (≈ 0.0438 µM)
- MIC50 (Prevotella corporis): 2 µg/mL (≈ 2.92 µM)
- MIC90 (Prevotella corporis): 32 µg/mL (≈ 46.7 µM)
- MIC50 (Bacteroides fragilis [3]): 64 µg/mL (≈ 93.5 µM)
- MIC90 (Bacteroides fragilis [3]): > 64 µg/mL
- MIC50 [4]: 1 µg/mL (≈ 1.46 µM)
- MIC90 [4]: 2 µg/mL (≈ 2.92 µM)
- MIC50 [5]: 64 µg/mL (≈ 93.5 µM)
- MIC90 [5]: > 64 µg/mL
- MIC50 (Slackia exigua): 0.125 µg/mL (≈ 0.183 µM)
- MIC90 (Slackia exigua): 0.25 µg/mL (≈ 0.365 µM)
- MIC50 [6]: 0.03 µg/mL (≈ 0.0438 µM)
- MIC90 [6]: 0.06 µg/mL (≈ 0.0876 µM)
- MIC50 (Bacteroides fragilis [7]): 16 µg/mL (≈ 23.4 µM)
- MIC90 (Bacteroides fragilis [7]): 64 µg/mL (≈ 93.5 µM)
- MIC50 [8]: 64 µg/mL (≈ 93.5 µM)
- MIC90 [8]: > 64 µg/mL
- MIC50 (Hoylesella loescheii): 2 µg/mL (≈ 2.92 µM)
- MIC90 (Hoylesella loescheii): 32 µg/mL (≈ 46.7 µM)
- MIC50 (Cutibacterium acnes): ≤ 0.008 µg/mL
- MIC90 (Cutibacterium acnes): 0.06 µg/mL (≈ 0.0876 µM)
- MIC50 (Actinomyces israelii): 0.015 µg/mL (≈ 0.0219 µM)
- MIC90 (Actinomyces israelii): 0.25 µg/mL (≈ 0.365 µM)
- MIC50 (Anaerococcus vaginalis): 0.06 µg/mL (≈ 0.0876 µM)
- MIC90 (Anaerococcus vaginalis): 1 µg/mL (≈ 1.46 µM)
- MIC50 [9]: 0.015 µg/mL (≈ 0.0219 µM)
- MIC90 [9]: 0.25 µg/mL (≈ 0.365 µM)
- MIC50 (Veillonella): 0.125 µg/mL (≈ 0.183 µM)
- MIC90 (Veillonella): 0.5 µg/mL (≈ 0.73 µM)
- MIC50 (Porphyromonas somerae): 0.015 µg/mL (≈ 0.0219 µM)
- MIC90 (Porphyromonas somerae): > 16 µg/mL
- MIC50 (Anaerococcus octavius): 0.06 µg/mL (≈ 0.0876 µM)
- MIC90 (Anaerococcus octavius): 1 µg/mL (≈ 1.46 µM)
- MIC50 (Mogibacterium timidum): 0.125 µg/mL (≈ 0.183 µM)
- MIC90 (Mogibacterium timidum): 0.25 µg/mL (≈ 0.365 µM)
- MIC50 ([Clostridium] innocuum): 1 µg/mL (≈ 1.46 µM)
- MIC90 ([Clostridium] innocuum): 2 µg/mL (≈ 2.92 µM)
- MIC50 (Propionibacterium avidum): 0.25 µg/mL (≈ 0.365 µM)
- MIC90 (Propionibacterium avidum): 0.25 µg/mL (≈ 0.365 µM)
- MIC50 (Gemella sanguinis): 0.06 µg/mL (≈ 0.0876 µM)
- MIC90 (Gemella sanguinis): 1 µg/mL (≈ 1.46 µM)
- MIC50 (Bacteroides uniformis): 64 µg/mL (≈ 93.5 µM)
- MIC90 (Bacteroides uniformis): > 64 µg/mL
- MIC50 (Clostridium subterminale): 0.5 µg/mL (≈ 0.73 µM)
- MIC90 (Clostridium subterminale): 16 µg/mL (≈ 23.4 µM)
- MIC50 (Clostridium hathewayi): 1 µg/mL (≈ 1.46 µM)
- MIC90 (Clostridium hathewayi): 2 µg/mL (≈ 2.92 µM)
